Measured values: the M2OR odorant receptor database

Test system: T1, O5AN1
T1 sequence (whole entry): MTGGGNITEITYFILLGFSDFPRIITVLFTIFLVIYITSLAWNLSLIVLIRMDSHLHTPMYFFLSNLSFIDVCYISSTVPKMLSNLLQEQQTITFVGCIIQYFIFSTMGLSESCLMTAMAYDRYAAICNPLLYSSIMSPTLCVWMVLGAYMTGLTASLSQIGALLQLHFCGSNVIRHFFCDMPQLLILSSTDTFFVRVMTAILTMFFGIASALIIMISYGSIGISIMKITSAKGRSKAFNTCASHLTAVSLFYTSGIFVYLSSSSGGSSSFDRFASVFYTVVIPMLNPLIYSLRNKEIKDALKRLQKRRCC
Settings: stereoisomer not certain
Method in brief: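 Values were gathered from published papers (main text and supplementary material), with extra details requested from the original authors when needed, and checked for typos and inconsistencies. Each receptor–molecule pair is called responsive (active) if the original authors judged the measured signal statistically different from baseline, and non-responsive (inactive) otherwise. Assay methods varied by source, often transient mammalian cell-line luciferase assays. Recorded details include cell line, G-protein, co-transfected protein and tags.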

Compound | odorant receptor agonist call
O=C1CCCCCCCCCCCCCC1 | active
CC1C(C)(C)C2=C(C(=O)CCC2)C1(C)C (configuration not stated) | inactive
